# Data published in ChEMBL document CHEMBL1125912, “Topically active carbonic anhydrase inhibitors. 4. [(Hydroxyalkyl)sulfonyl]benzene and [(hydroxyalkyl)sulfonyl]thiophenesulfonamides” (J Med Chem, 1991).
# Tested on: not listed separately
# Experiment: Solubility (buffer pH 7.4)
# Format: physicochemical
# Settings: read-out: S
# How it was run: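 Solubility in 50 mM phosphate buffer, pH 7.4.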
row,Structure (SMILES),solubility [µg/mL]
1,COC(=O)c1cc(S(N)(=O)=O)ccc1SCCCO,1300
2,NS(=O)(=O)c1ccc(SCCCO)cc1,1400
3,NS(=O)(=O)c1ccc(SCCCO)s1,9500
4,CC(=O)OCCCCc1ccc(S(N)(=O)=O)cc1,8000
5,NS(=O)(=O)c1ccc(SCCO)c(F)c1,6000
6,NS(=O)(=O)c1ccc(SCCCO)c(F)c1,900
7,NS(=O)(=O)c1ccc(S(=O)(=O)CCCCO)cc1,2100
8,NS(=O)(=O)c1ccc(S(=O)(=O)CCCO)c([N+](=O)[O-])c1,800
9,COC(=O)c1cc(S(N)(=O)=O)ccc1S(=O)(=O)CCCO,1500
10,NS(=O)(=O)c1ccc(SCCO)s1,49000
11,COC(=O)c1cc(S(N)(=O)=O)ccc1S(=O)(=O)CCO,33400
12,NS(=O)(=O)c1ccc(CCCO)cc1,20000
13,NS(=O)(=O)c1ccc(S(=O)(=O)CCO)s1,22000
14,NS(=O)(=O)c1ccc(S(=O)(=O)CC(O)CO)cc1 (stereo unspecified),14900
15,NS(=O)(=O)c1ccc(SCCO)cc1,3500
16,CC(=O)OCCS(=O)(=O)c1ccc(S(N)(=O)=O)s1,880
17,NS(=O)(=O)c1ccc(S(=O)(=O)CCCO)c(C(=O)O)c1,53000
18,NS(=O)(=O)c1ccc(S(=O)(=O)CCCO)s1,14600
19,NS(=O)(=O)c1ccc(SCCO)c(C(=O)O)c1,9300
20,NS(=O)(=O)c1ccc(SCCCO)c([N+](=O)[O-])c1,100
21,NS(=O)(=O)c1ccc(SCCCCO)cc1,800
22,NS(=O)(=O)c1ccc(SCCCCO)s1,9300

# Tested on: not listed separately
# Experiment: Partition coefficient (pH 7.4)
# Format: ADME
# Settings: octanol/water
# How it was run: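 1-Octanol/phosphate buffer partition at pH 7.4 and 0.1 ionic strength. The compound was equilibrated between the phases and the concentration in each phase was measured by UV spectrophotometry.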
row,Structure (SMILES),D
1,COC(=O)c1cc(S(N)(=O)=O)ccc1SCCCO,5.5
2,CC(C)CNCCCS(=O)(=O)c1ccc(S(N)(=O)=O)s1,0.45
3,NS(=O)(=O)c1ccc(SCCCO)cc1,6.25
4,NS(=O)(=O)c1ccc(SCCCO)s1,7
5,NS(=O)(=O)c1ccc(SCCO)c(F)c1,5.3
6,NS(=O)(=O)c1ccc(SCCCO)c(F)c1,9.8
7,NS(=O)(=O)c1ccc(S(=O)(=O)CCCCO)cc1,0.25
8,NS(=O)(=O)c1ccc(S(=O)(=O)CCCO)c([N+](=O)[O-])c1,0.9
9,COC(=O)c1cc(S(N)(=O)=O)ccc1S(=O)(=O)CCCO,0.5
10,NS(=O)(=O)c1ccc(SCCO)s1,2.4
11,COC(=O)c1cc(S(N)(=O)=O)ccc1S(=O)(=O)CCO,0.34
12,NS(=O)(=O)c1ccc(CCCO)cc1,1.48
13,NS(=O)(=O)c1ccc(S(=O)(=O)CCO)s1,0.29
14,NS(=O)(=O)c1ccc(SCCO)cc1,2.3
15,CC(=O)OCCS(=O)(=O)c1ccc(S(N)(=O)=O)s1,1.3
16,NS(=O)(=O)c1ccc(S(=O)(=O)CCCO)c(C(=O)O)c1,0.002
17,NS(=O)(=O)c1ccc(S(=O)(=O)CCCO)s1,0.44
18,NS(=O)(=O)c1ccc(SCCO)c(C(=O)O)c1,0.01
19,NS(=O)(=O)c1ccc(SCCCO)c([N+](=O)[O-])c1,9.1
20,NS(=O)(=O)c1ccc(SCCCCO)cc1,8.48
21,NS(=O)(=O)c1ccc(SCCCCO)s1,9

# Tested on: Oryctolagus cuniculus
# Experiment: Tested in vivo for the IOP (intraocular pressure) recovery after 50 uL dose of 2% concentration in albino rabbits.
# Format: functional, Eye
# Settings: not given
# How it was run: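 Conscious albino rabbits. Aqueous humor production was assessed indirectly by IOP recovery rate. A single bilateral 50-µL instillation of 2% (w/v) in 0.5% aqueous (hydroxyethyl)cellulose vehicle was given. Results are percent change from control, tested by Dunnett's two-tailed test (P<0.05).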
row,Structure (SMILES),Change from control [%]
1,NS(=O)(=O)c1cc2c(s1)S(=O)(=O)CCC2O (stereo unspecified),-40
2,COC(=O)c1cc(S(N)(=O)=O)ccc1SCCCO,-30
3,NS(=O)(=O)c1ccc(SCCO)c(F)c1,-34
4,NS(=O)(=O)c1ccc(SCCCO)c(F)c1,-30
5,COC(=O)c1cc(S(N)(=O)=O)ccc1S(=O)(=O)CCO,-24

# Organism: Oryctolagus cuniculus
# Experiment: Maximum fall in IOP after 50uL dose of 0.5% concentration in alpha-CT rabbit model; ns = 'no significant statistical change'
# Format: functional, organism-based
# Settings: not given
# How it was run: (§1)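 Alpha-chymotrypsinized rabbit model of ocular hypertension. Single 50-µL bilateral instillation of a 0.5% (w/v) solution in 0.5% aqueous (hydroxyethyl)cellulose vehicle. Read-out is the fall in IOP.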
row,Structure (SMILES),Max fall in IOP
1,NS(=O)(=O)c1ccc(SCCO)c(F)c1,No significance

# Organism: Oryctolagus cuniculus
# Experiment: Maximum fall in IOP after 50 uL dose of 0.5% concentration in alpha-CT rabbit model.
# Format: functional
# Settings: not given
# How it was run: as §1
row,Structure (SMILES),Max fall in IOP [mmHg]
1,NS(=O)(=O)c1cc2c(s1)S(=O)(=O)CCC2O (stereo unspecified),-6.9

# Tested on: not listed separately
# Experiment: Dissociation constant (pKa) (determined in 30% EtOH/water)
# Format: physicochemical
# Settings: not given
row,Structure (SMILES),pKa
1,NS(=O)(=O)c1cc2c(s1)S(=O)(=O)CCC2O (stereo unspecified),8.2
2,COC(=O)c1cc(S(N)(=O)=O)ccc1SCCCO,9.3
3,CC(C)CNCCCS(=O)(=O)c1ccc(S(N)(=O)=O)s1,9.3
4,NS(=O)(=O)c1ccc(SCCCO)cc1,10.2
5,NS(=O)(=O)c1ccc(SCCCO)s1,9.32
6,CC(=O)OCCCCc1ccc(S(N)(=O)=O)cc1,10.5
7,NS(=O)(=O)c1ccc(SCCO)c(F)c1,9.76
8,NS(=O)(=O)c1ccc(SCCCO)c(F)c1,9.64
9,NS(=O)(=O)c1ccc(S(=O)(=O)CCCCO)cc1,9.6
10,NS(=O)(=O)c1ccc(S(=O)(=O)CCCO)c([N+](=O)[O-])c1,8
11,COC(=O)c1cc(S(N)(=O)=O)ccc1S(=O)(=O)CCCO,8.9
12,NS(=O)(=O)c1ccc(SCCO)s1,9.46
13,COC(=O)c1cc(S(N)(=O)=O)ccc1S(=O)(=O)CCO,9.2
14,NS(=O)(=O)c1ccc(CCCO)cc1,10.2
15,NS(=O)(=O)c1ccc(S(=O)(=O)CCO)s1,8.65
16,NS(=O)(=O)c1ccc(S(=O)(=O)CC(O)CO)cc1 (stereo unspecified),9.35
17,NS(=O)(=O)c1ccc(SCCO)cc1,9.27
18,CC(=O)OCCS(=O)(=O)c1ccc(S(N)(=O)=O)s1,8.65
19,NS(=O)(=O)c1ccc(S(=O)(=O)CCCO)c(C(=O)O)c1,9.28
20,NS(=O)(=O)c1ccc(S(=O)(=O)CCCO)s1,8.32
21,NS(=O)(=O)c1ccc(SCCO)c(C(=O)O)c1,10.4
22,NS(=O)(=O)c1ccc(SCCCO)c([N+](=O)[O-])c1,9.38
23,NS(=O)(=O)c1ccc(SCCCCO)cc1,10.2
24,NS(=O)(=O)c1ccc(SCCCCO)s1,9.5

# Biological target: Carbonic anhydrase 2 (Homo sapiens, UniProt P00918)
# Experiment: Inhibitory activity against human carbonic anhydrase II using pH stat assay
# Format: functional
# Settings: read-out: I50
row,Structure (SMILES),IC50 [nM]
1,COC(=O)c1cc(S(N)(=O)=O)ccc1SCCCO,700
2,CC(C)CNCCCS(=O)(=O)c1ccc(S(N)(=O)=O)s1,18
3,NS(=O)(=O)c1ccc(SCCCO)cc1,20
4,NS(=O)(=O)c1ccc(SCCCO)s1,10
5,NS(=O)(=O)c1ccc(SCCO)c(F)c1,9
6,NS(=O)(=O)c1ccc(SCCCO)c(F)c1,3.5
7,NS(=O)(=O)c1ccc(S(=O)(=O)CCCCO)cc1,7
8,COC(=O)c1cc(S(N)(=O)=O)ccc1S(=O)(=O)CCCO,20
9,NS(=O)(=O)c1ccc(SCCO)s1,30
10,COC(=O)c1cc(S(N)(=O)=O)ccc1S(=O)(=O)CCO,30
11,NS(=O)(=O)c1ccc(CCCO)cc1,64
12,NS(=O)(=O)c1ccc(S(=O)(=O)CCO)s1,6
13,CC(=O)OCCS(=O)(=O)c1ccc(S(N)(=O)=O)s1,5.5
14,NS(=O)(=O)c1ccc(S(=O)(=O)CCCO)c(C(=O)O)c1,900
15,NS(=O)(=O)c1ccc(S(=O)(=O)CCCO)s1,6
16,NS(=O)(=O)c1ccc(SCCCO)c([N+](=O)[O-])c1,23
17,NS(=O)(=O)c1ccc(CCCO)c(F)c1,20
18,NS(=O)(=O)c1ccc(SCCCCO)cc1,9
19,NS(=O)(=O)c1ccc(SCCCCO)s1,3

# Organism: Oryctolagus cuniculus
# Experiment: Maximum fall in IOP after 50 uL dose of 0.5% concentration in alpha-CT rabbit model
# Format: functional
# Settings: not given
# How it was run: as §1
row,Structure (SMILES),Max fall in IOP [mmHg]
1,COC(=O)c1cc(S(N)(=O)=O)ccc1SCCCO,-4.5
2,NS(=O)(=O)c1ccc(SCCCO)c(F)c1,-3.6
3,COC(=O)c1cc(S(N)(=O)=O)ccc1S(=O)(=O)CCO,-6.3
